Reference: paper PMC9208026 (Journal of pharmacological sciences, 2022)

Key:
[1] = test system: collagen-induced arthritis (CIA) joints; assay: Histopathology study of limbs; type: in vivo, DBA1 mice; details: MTX 1.5 mg/kg i.p., CIA mice limbs, H&E, N = 4
[2] = test system: bovine type II collagen antibody; assay: Collagen antibody level in CIA mice serum; type: in vivo, DBA1 mice; details: CIA mice serum at end of study, ELISA, N = 6
Procedure, shortened: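 Serum came from CIA DBA1 mice (N = 6 per group) at the end of the study, spun at 10,000 rpm for 10 min, then cleared at 10,000 rpm for 3 min and diluted 1:40,000. Anti-bovine type II collagen ELISA: wells blocked 1 h at room temperature; standards and samples 2 h; secondary antibody 1 h; TMB 15 min; stopped and read at A450. Levels were taken from a standard curve; mean ± SEM.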

CN(Cc1cnc2nc(N)nc(N)c2n1)c1ccc(C(=O)N[C@@H](CCC(=O)O)C(=O)O)cc1 [MTX, Methotrexate]
histopathological changes (inflammation, synovial hyperplasia, cartilage/bone erosion) [1]: reduced occurrence of the changes
bovine collagen antibody level in serum compared to vehicle group [2]: lower
